Assay results as given in publication PMC5430754 (Acta Pharmaceutica Sinica. B, 2017).
Where two headings read alike, the source gives them in different places.

Experiments:
sucrase = sucrase (Rattus norvegicus, UniProt P23739); test: α-glucosidase; format: biochemical; settings: for Sucrase Inhibition (%): at the concentration of 10^—5 mol/L
[1] = molecular target: T1, porcine pancreatic lipase (Sus scrofa, UniProt P00591); test: lipase inhibitory activity; format: biochemical; settings: for Lipase Inhibition (%): at the concentration of 10^—5 mol/L; for inhibition at 10 µM: 1 h, read-out: Lipase Inhibition (%)
T1 sequence (P00591 1-450): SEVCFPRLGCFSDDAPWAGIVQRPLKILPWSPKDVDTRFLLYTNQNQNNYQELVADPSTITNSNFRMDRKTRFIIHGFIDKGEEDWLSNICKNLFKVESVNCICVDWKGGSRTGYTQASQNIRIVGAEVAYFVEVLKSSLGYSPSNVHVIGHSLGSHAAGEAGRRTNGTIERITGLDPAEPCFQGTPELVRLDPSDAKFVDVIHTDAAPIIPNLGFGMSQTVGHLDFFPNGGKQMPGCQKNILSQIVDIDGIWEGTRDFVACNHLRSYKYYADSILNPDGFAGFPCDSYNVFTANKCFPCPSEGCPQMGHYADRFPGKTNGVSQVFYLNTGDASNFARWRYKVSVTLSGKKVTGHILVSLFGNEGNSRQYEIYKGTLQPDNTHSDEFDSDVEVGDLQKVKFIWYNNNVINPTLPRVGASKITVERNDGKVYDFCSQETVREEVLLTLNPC

maltase = test: α-glucosidase; format: biochemical, Rat; settings: for Maltase Inhibition (%): at the concentration of 10^—5 mol/L; for IC50: read-out: Maltase IC50, isolated compounds
Procedure, shortened: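 Rat small-intestinal brush-border membrane vesicles, suspended in 0.1 mol/L phosphate buffer pH 6.0, served as the α-glucosidase source. Enzyme, substrate and test compound were incubated in the same buffer for 30 min at 37 °C. The reaction was stopped by heating to 80–85 °C for 3 min. Released glucose was measured by the glucose oxidase method. Triplicates at five concentrations gave IC50 from dose–response curves; % inhibition was measured at 10⁻⁵ mol/L.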

[2] = read-out: Sucrase IC50, isolated compounds

sucrase, sequence (P23739 whole entry): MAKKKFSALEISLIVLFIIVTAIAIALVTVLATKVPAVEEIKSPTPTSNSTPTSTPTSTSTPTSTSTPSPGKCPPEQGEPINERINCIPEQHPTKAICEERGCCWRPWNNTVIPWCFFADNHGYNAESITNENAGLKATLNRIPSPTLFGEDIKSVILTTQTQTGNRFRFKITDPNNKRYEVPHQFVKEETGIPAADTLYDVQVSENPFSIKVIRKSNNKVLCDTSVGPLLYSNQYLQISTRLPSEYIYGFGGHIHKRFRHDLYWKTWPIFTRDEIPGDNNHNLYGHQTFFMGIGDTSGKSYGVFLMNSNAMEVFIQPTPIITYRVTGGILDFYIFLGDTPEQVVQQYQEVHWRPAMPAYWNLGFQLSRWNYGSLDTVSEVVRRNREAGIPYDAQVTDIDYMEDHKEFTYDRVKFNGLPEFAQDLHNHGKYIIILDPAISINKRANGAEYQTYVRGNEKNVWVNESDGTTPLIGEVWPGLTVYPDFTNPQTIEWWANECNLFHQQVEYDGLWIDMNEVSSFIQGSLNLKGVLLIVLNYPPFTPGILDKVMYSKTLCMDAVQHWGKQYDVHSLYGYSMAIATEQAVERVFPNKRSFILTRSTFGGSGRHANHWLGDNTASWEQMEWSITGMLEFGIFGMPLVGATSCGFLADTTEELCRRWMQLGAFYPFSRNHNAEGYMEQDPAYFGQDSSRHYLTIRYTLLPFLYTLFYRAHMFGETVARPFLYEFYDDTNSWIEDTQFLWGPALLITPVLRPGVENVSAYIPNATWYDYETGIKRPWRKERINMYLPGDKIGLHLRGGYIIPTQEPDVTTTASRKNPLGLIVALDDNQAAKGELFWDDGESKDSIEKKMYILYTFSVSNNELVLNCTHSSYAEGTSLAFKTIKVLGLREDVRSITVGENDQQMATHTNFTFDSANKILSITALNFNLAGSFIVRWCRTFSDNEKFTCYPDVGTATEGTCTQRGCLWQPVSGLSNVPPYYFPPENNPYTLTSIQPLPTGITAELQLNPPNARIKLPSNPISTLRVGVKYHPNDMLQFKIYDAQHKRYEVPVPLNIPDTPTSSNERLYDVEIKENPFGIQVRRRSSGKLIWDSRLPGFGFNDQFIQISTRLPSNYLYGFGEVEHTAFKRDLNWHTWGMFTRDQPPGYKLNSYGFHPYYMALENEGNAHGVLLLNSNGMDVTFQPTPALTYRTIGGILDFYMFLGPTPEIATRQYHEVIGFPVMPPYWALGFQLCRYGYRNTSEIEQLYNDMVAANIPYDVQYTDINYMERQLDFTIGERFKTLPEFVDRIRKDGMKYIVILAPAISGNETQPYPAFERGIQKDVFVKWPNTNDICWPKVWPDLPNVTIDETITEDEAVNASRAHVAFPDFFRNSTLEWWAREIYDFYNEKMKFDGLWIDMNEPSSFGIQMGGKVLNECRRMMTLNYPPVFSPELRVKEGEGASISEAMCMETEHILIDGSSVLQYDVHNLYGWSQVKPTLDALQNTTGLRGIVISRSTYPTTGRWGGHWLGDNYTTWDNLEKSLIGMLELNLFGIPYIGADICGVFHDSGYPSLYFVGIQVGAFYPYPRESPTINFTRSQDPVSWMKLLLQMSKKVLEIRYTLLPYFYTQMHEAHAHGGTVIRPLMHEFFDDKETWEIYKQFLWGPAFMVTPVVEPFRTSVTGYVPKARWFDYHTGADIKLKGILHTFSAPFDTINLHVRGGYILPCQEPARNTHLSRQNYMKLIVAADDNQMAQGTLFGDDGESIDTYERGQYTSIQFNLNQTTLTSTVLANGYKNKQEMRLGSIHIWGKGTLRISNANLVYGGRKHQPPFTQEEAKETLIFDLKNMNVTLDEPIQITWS

Sucrase Inhibition (%) (sucrase)	IC50 (sucrase; [2]) [µM]	Lipase Inhibition (%) [1] [%]	IC50 (sucrase) [µM]	inhibition at 10 µM (sucrase; 0.5 h, read-out: Sucrase Inhibition (%)) [%]	IC50 [1] [µM]	inhibition at 10 µM [1] [%]	Maltase Inhibition (%) (maltase)	IC50 (maltase) [µM]	IC50 ([1]; read-out: Lipase IC50, isolated compounds) [µM]	Compound
71.3	62.1	41.6	–	–	–	–	–	–	–	O=C(/C=C/c1ccc(O)cc1)O[C@@H]1Cc2c(O)cc(O)cc2O[C@@H]1c1ccc(O)c(O)c1 [Compound 2, (–)-epicatechin-3-O-(E)-coumarate]
64.5	107	36.3	–	–	–	–	–	–	–	O=C(/C=C/c1ccc(O)c(O)c1)O[C@@H]1Cc2c(O)cc(O)cc2O[C@@H]1c1ccc(O)c(O)c1 [Compound 3, (–)-epicatechin-3-O-(E)-caffeate]
–	–	–	74.6	90.4	20.4	92.1	92.0	200	–	O=C1c2c(O)cc(O)cc2O[C@H](c2cc(O)c(O)c(O)c2)[C@H]1O [Compound 5, ampelopsin]
45.4	–	42.6	–	–	–	–	71.8	49.7	–	O=C(/C=C\c1ccc(O)cc1)O[C@@H]1Cc2c(O)cc(O)cc2O[C@@H]1c1ccc(O)c(O)c1 [Compound 1, (–)-epicatechin-3-O-(Z)-coumarate]
–	–	–	–	–	32.2	70.4	48.5	–	–	Oc1cc(O)c2c(c1)O[C@H](c1ccc(O)c(O)c1)[C@H](O)C2 [Compound 6, (–)-epicatechin]
21.5	–	64.9	–	–	–	–	16.1	–	39.7	Oc1cc(O)c2c(c1)O[C@H](c1ccc(O)c(O)c1)[C@@H](O)C2 [Compound 4, (+)-catechin]
